From ChEMBL document CHEMBL1144700, “Synthesis of new N-phenylpyrazole derivatives with potent antimicrobial activity” (2008) come the findings set out here.

≈ marks a conversion by molar mass, not a printed value.

For orientation: MIC means the smallest concentration in the dilution series that meets the test's criterion for growth inhibition.

What all share (assay type): functional
For assay [1], the system named is Staphylococcus aureus. Nature of the assay: Antibacterial activity against Staphylococcus aureus after 24 hrs by agar diffusion test. The gist of the method:
(§1)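 Disc diffusion: organism culture swabbed dry onto prepared agar plates; sterile 9.6 mm discs soaked in compound solution (stock 0.5 g in 10 ml DMF), dried and laid on the inoculated surface. Standard antimicrobial disc placed at the plate centre. Incubation at 37 °C for 24 h.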
A general note: Agar diffusion results depend on both activity and mobility in agar.

For assay [2], the system named is Pseudomonas aeruginosa. Nature of the assay: Antibacterial activity against Pseudomonas aeruginosa after 24 hrs by agar diffusion test. The gist of the method:
as §1

Assay [3] deals with Aspergillus fumigatus. Nature of the assay: Antifungal activity against Aspergillus fumigatus after 24 hrs by agar diffusion test. The gist of the method: as §1
The test system of assay [4] is Candida albicans. Briefly: Antifungal activity against Candida albicans after 24 hrs by agar diffusion test. The gist of the method:
as §1

Assay [5] deals with Aspergillus fumigatus. Nature of the assay: Antifungal activity against Aspergillus fumigatus after 72 hrs. The gist of the method: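 Microwell growth assay with conidia from 48 h Sabouraud agar cultures, final 5 × 10³ conidia per well. Medium-only and fluconazole-range controls included. Incubated at 23 °C for 72 h with growth checked every 24 h, then read as absorbance at 620 nm. Each concentration run in triplicate and the experiment repeated three times.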

With `Cc1c(C(=O)CC2C(=O)CC(C)(C)CC2=O)c(C(=O)Nc2ccccc2)nn1-c1ccccc1`, the “inhibition zone (IZ)” value is reported as 11 mm/mg in assay [1], 0 mm/mg in assay [2], 0 mm/mg in assay [3] and 10 mm/mg in assay [4].
With `Cc1c(C(=O)CBr)c(C(=O)Nc2ccccc2)nn1-c1ccccc1`, the “inhibition zone (IZ)” value is 18 mm/mg in assay [1], 20 mm/mg in assay [2], 12 mm/mg in assay [3] and 16 mm/mg in assay [4]. The same compound had an MIC in assay [5] of 25 µg/mL (≈ 62.8 µM).
For the compound `Cc1c(-c2cc[nH]n2)c(C(=O)Nc2ccccc2)nn1-c1ccccc1`, the “inhibition zone (IZ)” value in assay [1] was 13 mm/mg; in assay [2], 13 mm/mg; in assay [3] it was 0 mm/mg; in assay [4], 12 mm/mg.
Consider `CN(C/C=C/C#CC(C)(C)C)Cc1cccc2ccccc12` [TERBINAFINE], for which the “inhibition zone (IZ)” value in assay [3] and in assay [4] was 10 mm/mg each time.
Regarding `C[C@@H]1[C@H](O)[C@@H](C)/C=C/C=C/C=C/C=C/C=C/C=C/C=C/[C@H](O[C@@H]2O[C@H](C)[C@@H](O)[C@H](N)[C@@H]2O)C[C@@H]2O[C@](O)(C[C@@H](O)C[C@@H](O)[C@H](O)CC[C@@H](O)C[C@@H](O)CC(=O)O[C@H]1C)C[C@H](O)[C@H]2C(=O)O` [AMPHOTERICIN B], in assay [5], the MIC was found to be 11 µg/mL (≈ 11.9 µM).
`Cc1c(-c2csc(N)n2)c(C(=O)Nc2ccccc2)nn1-c1ccccc1`: the “inhibition zone (IZ)” value was 13 mm/mg in assay [1], 18 mm/mg in assay [2], 0 mm/mg in assay [3] and 13 mm/mg in assay [4].
As for `Cc1c(-c2ccon2)c(C(=O)Nc2ccccc2)nn1-c1ccccc1`, the “inhibition zone (IZ)” value is listed as 13 mm/mg in assay [1], 13 mm/mg in assay [2], 0 mm/mg in assay [3] and 13 mm/mg in assay [4].
Consider `O=C(N[C@H](CO)[C@H](O)c1ccc([N+](=O)[O-])cc1)C(Cl)Cl` [CHLORAMPHENICOL], for which the “inhibition zone (IZ)” value in assay [1] was 21 mm/mg; in assay [2], 20 mm/mg.
The compound `Clc1ccc(COC(Cn2ccnc2)c2ccc(Cl)cc2Cl)c(Cl)c1` (centres undefined) [MICONAZOLE] had an MIC in assay [5] of 27.5 µg/mL (≈ 66.1 µM).
In the case of `Cc1c(-c2ccc(Cl)cc2)nn2c(-c3c(C(=O)Nc4ccccc4)nn(-c4ccccc4)c3C)ccnc12`, the “inhibition zone (IZ)” value in assay [1] is given as 10 mm/mg; in assay [2], 0 mm/mg; in assay [3], 0 mm/mg; in assay [4], 10 mm/mg.
In the case of `CC(=O)c1c(C(=O)Nc2ccccc2)nn(-c2ccccc2)c1C`, the “inhibition zone (IZ)” value in assay [1] was determined as 21 mm/mg; in assay [2] it was 17 mm/mg; in assay [3] it was 0 mm/mg; in assay [4], 15 mm/mg.
The corresponding values for `Cc1c(-c2ccnc3nncn23)c(C(=O)Nc2ccccc2)nn1-c1ccccc1` are 13 mm/mg, 13 mm/mg, 0 mm/mg and 12 mm/mg.
Take `Cc1c(-c2cnc3ccccc3n2)c(C(=O)Nc2ccccc2)nn1-c1ccccc1`: the “inhibition zone (IZ)” value in assay [1] turned out to be 11 mm/mg; in assay [2], 10 mm/mg; in assay [3], 0 mm/mg; in assay [4] it was 10 mm/mg.
Turning to `Cc1c(-c2ccccc2)nn2c(-c3c(C(=O)Nc4ccccc4)nn(-c4ccccc4)c3C)ccnc12`, the “inhibition zone (IZ)” value was 8 mm/mg in assay [1], 0 mm/mg in assay [2], 0 mm/mg in assay [3] and 10 mm/mg in assay [4].
Consider `Cc1c(C(=O)/C=C/NNC(N)=S)c(C(=O)Nc2ccccc2)nn1-c1ccccc1`, for which the “inhibition zone (IZ)” value in assay [1] worked out at 10 mm/mg; in assay [2] it was 8 mm/mg; in assay [3] it was 0 mm/mg; in assay [4], 12 mm/mg.
Consider `Cc1c(-c2cnc3sc4ccccc4n23)c(C(=O)Nc2ccccc2)nn1-c1ccccc1`, for which the “inhibition zone (IZ)” value is reported as 12 mm/mg in assay [1], 10 mm/mg in assay [2], 0 mm/mg in assay [3] and 12 mm/mg in assay [4].
Turning to `Cc1c(C(=O)/C=C/N(C)C)c(C(=O)Nc2ccccc2)nn1-c1ccccc1`, the “inhibition zone (IZ)” value is 14 mm/mg in assay [1], 14 mm/mg in assay [2], 0 mm/mg in assay [3] and 15 mm/mg in assay [4].
